From ChEMBL document CHEMBL1128379, “Synthesis, characterization, and antimalarial activity of the glucuronides of the hydroxylated metabolites of arteether” (J Med Chem, 1995) come the findings set out here.

Converted amounts (≈) assume the structure as drawn.

Test system in one series: not listed separately
Briefly: Partition coefficient (logP). The conditions noted are these: octanol/water. It counts as physicochemical. In a few lines: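 log P estimated from C-18 HPLC retention index. Retention times taken on thermospray LC/MS, isocratic 50% (v/v) methanol in water with 0.1 M ammonium acetate at 1 mL/min, positive ion, filament on, vaporizer tip 7 °C below take-off temperature, block 184 °C.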
In the case of `C[C@H]1[C@@H](O)O[C@@H]2O[C@@]3(C)CC[C@H]4[C@H](C)CC[C@@H]1[C@@]24OO3` [ARTENIMOL], the lipophilicity (logP) (commonly a log measure of how a compound divides between an organic and an aqueous phase) is listed as 2.45.

Still in this series, the particulars now being: octanol/water; read-out: logP.
For `CCO[C@H]1O[C@@H]2O[C@@]3(C)CC[C@H]4[C@H](C)[C@@H](O[C@H]5O[C@@H](C(=O)O)[C@H](O)[C@@H](O)[C@@H]5O)C[C@@H]([C@H]1C)[C@@]24OO3`, the logP came to 0.61. The same measure, in the same setting: as for `CCO[C@H]1O[C@@H]2O[C@@]3(C)CC[C@H]4[C@H](CO[C@H]5O[C@@H](C(=O)O)[C@H](O)[C@@H](O)[C@@H]5O)CC[C@@H]([C@H]1C)[C@@]24OO3`, the figure is 1.05; as for `CCO[C@H]1O[C@@H]2O[C@@]3(C)CC[C@H]4[C@H](C)[C@H](O[C@H]5O[C@@H](C(=O)O)[C@H](O)[C@@H](O)[C@@H]5O)C[C@@H]([C@H]1C)[C@@]24OO3`, 0.93.

For the compound `C[C@H]1[C@H](O[C@@H]2O[C@H](C(=O)O)C(O)[C@H](O)C2O)O[C@@H]2O[C@H]3CC[C@H]4[C@H](C)CC[C@@H]1[C@@]24OO3` (stereo partly drawn), the log partition coefficient (logP) worked out at 1.08. Still for that read-out and setting: the value for `C[C@H]1[C@@H](O[C@@H]2O[C@H](C(=O)O)C(O)[C@H](O)C2O)O[C@@H]2O[C@H]3CC[C@H]4[C@H](C)CC[C@@H]1[C@@]24OO3` (stereo partly drawn) was 1.8; that for `CCO[C@H]1O[C@@H]2O[C@@]3(C)CC[C@H]4[C@H](C)[C@@H](O)C[C@@H]([C@H]1C)[C@@]24OO3` was 1.93. Turning to `CCO[C@H]1O[C@@H]2O[C@@]3(C)CC[C@H]4[C@H](CO)CC[C@@H]([C@H]1C)[C@@]24OO3`, the logP was 2.08. Still for that read-out and setting: the value for `CCO[C@H]1O[C@@H]2O[C@@]3(C)CC[C@H]4[C@H](C)[C@H](O)C[C@@H]([C@H]1C)[C@@]24OO3` was 2.14; that for `CCO[C@H]1O[C@@H]2O[C@@]3(C)C[C@H](O)[C@H]4[C@H](C)CC[C@@H]([C@H]1C)[C@@]24OO3` was 2.7; that for `CCO[C@H]1O[C@@H]2O[C@@]3(C)CC[C@H]4[C@H](C)CC[C@@H]([C@H]1C)[C@@]24OO3` [ARTEMOTIL] was 3.89.

The subject of another series is Plasmodium falciparum. Briefly: In vitro antimalarial activity against Plasmodium falciparum FCR3. It counts as functional, organism-based.
Settings: not given
In a few lines: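 P. falciparum FCR-3 kept in candle jars in RPMI 1640 with 10% human serum, sorbitol-synchronized for at least three cycles. Serially diluted compounds plus ring-stage parasitized cells (0.5-1% parasitemia, 5-10% hematocrit), 37 °C for 24 h, then 2 μCi [3H]hypoxanthine added and incubated 24 h more. Cells harvested, scintillation counted, drug-free parasitized controls run alongside.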
For `CCO[C@H]1O[C@@H]2O[C@@]3(C)CC[C@H]4[C@H](C)[C@@H](O[C@H]5O[C@@H](C(=O)O)[C@H](O)[C@@H](O)[C@@H]5O)C[C@@H]([C@H]1C)[C@@]24OO3`, the IC50 (in general, the concentration that inhibits the measured activity by half) came out at 0.0893 mg/L (≈ 0.177 µM). Turning to `CCO[C@H]1O[C@@H]2O[C@@]3(C)CC[C@H]4[C@H](CO[C@H]5O[C@@H](C(=O)O)[C@H](O)[C@@H](O)[C@@H]5O)CC[C@@H]([C@H]1C)[C@@]24OO3`, half-maximal inhibition (IC50) required 6 mg/L (≈ 11.9 µM). `CCO[C@H]1O[C@@H]2O[C@@]3(C)CC[C@H]4[C@H](C)[C@H](O[C@H]5O[C@@H](C(=O)O)[C@H](O)[C@@H](O)[C@@H]5O)C[C@@H]([C@H]1C)[C@@]24OO3`: half-maximal inhibition (IC50) was put at 6.56 mg/L (≈ 13 µM). Same read-out and setting: the value for `C[C@H]1[C@H](O[C@@H]2O[C@H](C(=O)O)C(O)[C@H](O)C2O)O[C@@H]2O[C@H]3CC[C@H]4[C@H](C)CC[C@@H]1[C@@]24OO3` (stereo partly drawn) was 6 mg/L (≈ 13.4 µM).

`C[C@H]1[C@@H](O[C@@H]2O[C@H](C(=O)O)C(O)[C@H](O)C2O)O[C@@H]2O[C@H]3CC[C@H]4[C@H](C)CC[C@@H]1[C@@]24OO3` (stereo partly drawn): the IC50 was 0.255 mg/L (≈ 0.571 µM). On the same count and under the same terms, the value for `CCO[C@H]1O[C@@H]2O[C@@]3(C)CC[C@H]4[C@H](C)CC[C@@H]([C@H]1C)[C@@]24OO3` [ARTEMOTIL] was 0.0013 mg/L (≈ 0.00416 µM). The same measure, in the same setting: as for `C[C@H]1[C@@H](O)O[C@@H]2O[C@@]3(C)CC[C@H]4[C@H](C)CC[C@@H]1[C@@]24OO3` [ARTENIMOL], the figure is 0.0107 mg/L (≈ 0.0376 µM).
